Assay results reported in ChEMBL document CHEMBL2380272, “Biological evaluation of bisbenzaldehydes against four Mycobacterium species” (Eur J Med Chem, 2013).
In brackets after ≈: the same amount, converted by molar mass.

Key:
Salmonella typhimurium [1] = assay: Genotoxicity in recombinant Salmonella typhimurium TA104 expressing Vibrio fisheri luxabcd genes under transcriptional control of recN2-4 promoter assessed as concentration required to cause DNA damage measured every 5 mins for 4 hrs by vitotox assay in presence of S9 fraction; type: toxicity, organism-based; conditions: salmonella enterica subsp. enterica serovar typhimurium, s9, 4 h
Method in brief: (§1)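 VITOTOX genox strain TA104 recN2-4 (recN promoter driving lux). Grown 16 h at 36 °C in poor LB, diluted 125-fold and shaken 1 h, then diluted 10-fold; rat aroclor S9 added for +S9 runs. Incubated at 30 °C with light read every 5 min for 4 h. Signal/noise = exposed over unexposed light. Highest concentration tested 10 µM.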

[2] = Toxicity in recombinant Salmonella typhimurium TA104 expressing luxabcd genes under transcriptional control of constitutive pr1 promoter assessed as concentration required to reduce cell viability measured every 5 mins for 4 hrs by vitotox assay in presence of S9 fraction; type: organism-based; conditions: salmonella enterica subsp. enterica serovar typhimurium; read-out: Activity
Method in brief: (§2)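 Cytox strain TA104 pr1 (constitutive promoter driving lux), run alongside the genox strain. Grown in poor LB at 36 °C for 16 h, diluted 125-fold and shaken 1 h, then diluted 10-fold, with or without aroclor-rat S9. Luminescence read at 30 °C every 5 min over 4 h; a drop in light signal indicates reduced viability. Top concentration 10 µM.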

Salmonella typhimurium [3] = assay: Toxicity in recombinant Salmonella typhimurium TA104 expressing luxabcd genes under transcriptional control of constitutive pr1 promoter assessed as concentration required to reduce cell viability measured every 5 mins for 4 hrs by vitotox assay in absence of S9 fraction; type: organism-based; conditions: salmonella enterica subsp. enterica serovar typhimurium; method in brief: as §2
Salmonella typhimurium [4] = assay: Genotoxicity in recombinant Salmonella typhimurium TA104 expressing Vibrio fisheri luxabcd genes under transcriptional control of recN2-4 promoter assessed as concentration required to cause DNA damage measured every 5 mins for 4 hrs by vitotox assay in absence of S9 fraction; type: toxicity, organism-based; conditions: salmonella enterica subsp. enterica serovar typhimurium; method in brief: as §1
[5] = Cytotoxicity against human HepG2/C3A cells assessed as cell viability at 180 uM after 24 hrs by neutral red uptake assay relative to control; type: cell-based; conditions: read-out: Activity
Method in brief: (§3)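 C3A cells grown in DMEM + 10% FCS, 40 000 cells/well, recovered overnight at 37 °C, 5% CO2. Exposed 24 h to serial dilutions in DMEM + 10% FCS from 18 mM DMSO stocks, DMSO limited to 1%. Neutral red added for 3 h, cells washed, dye extracted with ethanol/acetic acid (50%/1%), OD read at 540 nm with 620 nm reference. Viability expressed as % of untreated cells.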

[6] = Cytotoxicity against human HepG2/C3A cells assessed as cell viability at 120 uM after 24 hrs by neutral red uptake assay relative to control; type: cell-based; conditions: read-out: Activity; method in brief: as §3
[7] = Cytotoxicity against human HepG2/C3A cells assessed as cell viability at 60 uM after 24 hrs by neutral red uptake assay relative to control; type: cell-based; conditions: read-out: Activity; method in brief: as §3
[8] = tested on: Mycobacterium tuberculosis; assay: Antimycobacterial activity against Mycobacterium tuberculosis H37Rv infected in mouse J774.A1 cells at 1 MOI assessed as intracellular bacterial growth inhibition at 0.1 uM after 1 hr by luciferase reporter gene assay relative to control; type: functional; conditions: J774.A1, 1 h, read-out: GI
[9] = tested on: Mycobacterium tuberculosis; assay: Antimycobacterial activity against Mycobacterium tuberculosis H37Rv infected in mouse J774.A1 cells at 1 MOI assessed as intracellular bacterial growth inhibition at 1 uM after 1 hr by luciferase reporter gene assay relative to control; type: functional; conditions: J774.A1, 1 h, read-out: GI
[10] = tested on: Mycobacterium tuberculosis; assay: Antimycobacterial activity against Mycobacterium tuberculosis H37Rv infected in mouse J774.A1 cells at 1 MOI assessed as intracellular bacterial growth inhibition at 10 uM after 1 hr by luciferase reporter gene assay relative to control; type: functional; conditions: J774.A1, 1 h, read-out: GI
[11] = Selectivity index, ratio of NI50 for human HepG2/C3A cells to MIC50 for Mycobacterium tuberculosis H37Rv ATCC 27294; type: functional
[12] = Potency index, ratio of MIC50 for Mycobacterium avium subsp. paratuberculosis ATCC 19698 to MIC50 for Mycobacterium bovis AN5; type: functional
[13] = Potency index, ratio of MIC50 for Mycobacterium avium subsp. avium ATCC 15769 to MIC50 for Mycobacterium bovis AN5; type: functional
Mycobacterium ulcerans = assay: Antimycobacterial activity against Mycobacterium ulcerans 1615 assessed as growth inhibition after 6 days by luciferase reporter gene assay; type: functional; conditions: Mycobacterium ulcerans, 1615, 144 h
Method in brief: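 M. ulcerans 1615 carrying pSMT1 luciferase reporter plasmid, stock grown as surface pellicle on Sauton medium, cultured at 32 °C. Serial compound dilutions in 7H9 + 10% FCS from 10 mM DMSO stocks, tested in triplicate. Filtered bacteria added at 50 000 RLU/mL. After 6 days, wells collected and washed with PBS, 1% n-decanal in ethanol added, light read over 10 s. MIC50 = concentration giving 50% inhibition versus untreated.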

[14] = tested on: Mycobacterium avium subsp. paratuberculosis; assay: Antimycobacterial activity against Mycobacterium avium subsp. paratuberculosis ATCC 19698 assessed as growth inhibition after 6 days by luciferase reporter gene assay; type: functional; conditions: ATCC 19698, 144 h
Method in brief: (§4)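 Mycobacteria carrying the pSMT1 luciferase reporter plasmid. Compounds came from 10 mM DMSO stocks and were serially diluted in 7H9 + 10% FCS. Thawed bacteria were filtered, recovered 1 h at 37 °C, then added at 50 000 RLU/mL. After 6 days of culture, light was read for 10 s after adding 1% n-decanal. Triplicates were run, and MIC50 was the concentration giving 50% growth inhibition.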

[15] = Antimycobacterial activity against Mycobacterium avium subsp. avium ATCC 15769 assessed as growth inhibition after 6 days by luciferase reporter gene assay; type: functional; conditions: ATCC 15769, 144 h; method in brief: as §4
[16] = tested on: Mycobacterium tuberculosis; assay: Antimycobacterial activity against Mycobacterium tuberculosis H37Rv ATCC 27294 assessed as growth inhibition after 6 days by luciferase reporter gene assay; type: functional; conditions: H37Rv ATCC 27294, 144 h; method in brief: as §4
[17] = tested on: Mycobacterium tuberculosis; assay: Antimycobacterial activity against Mycobacterium tuberculosis H37Rv ATCC 27294 assessed as growth inhibition at 0.1 uM after 6 days by luciferase reporter gene assay relative to control; type: functional; conditions: H37Rv ATCC 27294, 144 h, read-out: GI
Method in brief: (§5)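 Luminescent M. tb H37Rv (hsp60-driven luciferase) in 7H9 + 10% FCS was seeded at 50 000 RLU/mL. Compounds were tested at 10, 1 and 0.1 µM from 10 mM DMSO stocks. After 6 days, luminescence was read with 1% n-decanal. Growth inhibition (%) was expressed against untreated culture, with triplicates.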

[18] = tested on: Mycobacterium tuberculosis; assay: Antimycobacterial activity against Mycobacterium tuberculosis H37Rv ATCC 27294 assessed as growth inhibition at 1 uM after 6 days by luciferase reporter gene assay relative to control; type: functional; conditions: H37Rv ATCC 27294, 144 h, read-out: GI; method in brief: as §5
[19] = tested on: Mycobacterium tuberculosis; assay: Antimycobacterial activity against Mycobacterium tuberculosis H37Rv ATCC 27294 assessed as growth inhibition at 10 uM after 6 days by luciferase reporter gene assay relative to control; type: functional; conditions: H37Rv ATCC 27294, 144 h, read-out: GI; method in brief: as §5
[20] = Genotoxicity in human HepG2/C3A cells assessed as DNA fragmentation at 0.75 mM after 24 hrs by alkaline comet assay (reference value: 6.65%); type: toxicity, cell-based; conditions: 750 µM
[21] = Genotoxicity in human HepG2/C3A cells assessed as DNA fragmentation at 0.5 mM after 24 hrs by alkaline comet assay (reference value: 6.65%); type: toxicity, cell-based; conditions: 500 µM

Row | Compound | Activity (Salmonella typhimurium [1]) [µM] | MCC at 4 h [2] [µM] | Activity (Salmonella typhimurium [3]) [µM] | Activity (Salmonella typhimurium [4]) [µM] | viability at 24 h, 180 µM [5] [%] | viability at 24 h, 120 µM [6] [%] | viability at 24 h, 60 µM [7] [%] | intracellular bacterial growth inhibition at 0.1 µM [8] [%] | percent inhibition of intracellular bacterial growth at 1 µM [9] [%] | intracellular bacterial growth inhibition at 10 µM [10] [%] | Selectivity Index [11] | Ratio [12] | Ratio [13] | MIC50 (Mycobacterium ulcerans) [µM] | MIC50 [14] [µM] | MIC50 [15] [µM] | MIC50 [16] [µM] | inhibition of growth at 0.1 µM [17] [%] | inhibition of growth at 1 µM [18] [%] | inhibition of growth at 10 µM [19] [%] | other results
1 | O=Cc1ccc(OCCCCCCCCOc2ccc(C=O)cc2)cc1 | > 10 | > 10 | > 10 | > 10 | 69 | 95.3 | 97.9 | 0.6 | 42.9 | 58.7 | >211.8 | 5 | 5 | > 10 | 5.83 (≈ 2.07 µg/mL) | 5.36 (≈ 1.9 µg/mL) | 0.85 (≈ 0.301 µg/mL) | 13 | 64 | 99 | –
2 | CCOS(C)(=O)=O [METHANESULFONIC ACID ETHYL ESTER] | – | – | – | – | – | – | – | – | – | – | – | – | – | – | – | – | – | – | – | – | Activity [20]: 65.15%; Activity [21]: 63.44%
3 | O=Cc1ccc(OCCCCCCCOc2ccc(C=O)cc2)cc1 | > 10 | > 10 | > 10 | > 10 | 53.4 | 78.9 | 100 | -1.2 | 43.3 | 55 | >211.8 | 5 | 5 | > 10 | 5.05 (≈ 1.72 µg/mL) | 5.12 (≈ 1.74 µg/mL) | 0.85 (≈ 0.289 µg/mL) | 13 | 62 | 99 | –
4 | O=Cc1ccc(OCCCCCCOc2ccc(C=O)cc2)cc1 | > 10 | > 10 | > 10 | > 10 | 59.3 | 85.9 | 93.4 | 3.2 | 46.6 | 52.6 | >216.9 | 5 | 5 | > 10 | 6.56 (≈ 2.14 µg/mL) | 6.18 (≈ 2.02 µg/mL) | 0.83 (≈ 0.271 µg/mL) | 15 | 65 | 99 | –
5 | O=Cc1ccc(OCCCCCCCCCOc2ccc(C=O)cc2)cc1 | > 10 | > 10 | > 10 | > 10 | 75.7 | 93 | 100 | -0.5 | 45.7 | 62.1 | >189.5 | 5 | 5 | > 10 | 5.95 (≈ 2.19 µg/mL) | 5.32 (≈ 1.96 µg/mL) | 0.95 (≈ 0.35 µg/mL) | 11 | 59 | 98 | –
6 | O=Cc1ccc(OCCCCCCCCCCOc2ccc(C=O)cc2)cc1 | > 10 | > 10 | > 10 | > 10 | 72.8 | 96.6 | 97.7 | 11.1 | 39.6 | 60.9 | >233.8 | 5 | 5 | > 10 | 5.45 (≈ 2.08 µg/mL) | 5.61 (≈ 2.15 µg/mL) | 0.77 (≈ 0.295 µg/mL) | 20 | 71 | 100 | –
7 | O=Cc1ccc(OCCCCOc2ccc(C=O)cc2)cc1 | > 10 | > 10 | > 10 | > 10 | 55.7 | 73.2 | 86.1 | -0.9 | 39 | 41.3 | >56.1 | – | – | > 10 | > 10 | > 10 | 3.21 (≈ 0.958 µg/mL) | < 10 | 25 | 87 | –
8 | O=Cc1ccc(OCCCCCCCCCCCOc2ccc(C=O)cc2)cc1 | > 10 | > 10 | > 10 | > 10 | 75.4 | 94.1 | 93.3 | 5.2 | 48.2 | 69.4 | >281.3 | 5 | 5 | 9.82 (≈ 3.89 µg/mL) | 4.23 (≈ 1.68 µg/mL) | 4.96 (≈ 1.97 µg/mL) | 0.64 (≈ 0.254 µg/mL) | 25 | 73 | 100 | –
